Test results reported in ChEMBL document CHEMBL5653631, “A Potent and Selective ULK1 Inhibitor Suppresses Autophagy and Sensitizes Cancer Cells to Nutrient Stress” (iScience, 2018).
Calls of active or inactive are those of the source. The rule behind the calls is not given here.

What was measured:
[1] = tested on: U2OS; assay: Inhibition of autophagy in human U2OS cells assessed as BafA1-induced LC3B-II accumulation by measuring fold change at 100 nM […] by immunoblotting analysis; type: functional; details: time 4 hrs
[2] = tested on: U2OS; assay: Inhibition of autophagy in human U2OS cells assessed as ATG12-positive puncta formation at 100 nM incubated for 2.5 hrs by Fluorescent microscopy based analysis; type: functional, cell-based
Procedure, shortened: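 U2OS cells treated 2.5 hr with vehicle or 100 nM AZD8055, with or without 5 μM inhibitor; fixed and immunostained for endogenous ATG12; ATG12-positive puncta (phagophores) assessed by fluorescence microscopy.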

[3] = tested on: U2OS; assay: Inhibition of autophagy in human U2OS cells expressing […] at 100 nM incubated for 2.5 hrs by Fluorescent microscopy based analysis; type: functional, cell-based
Procedure, shortened: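 U2OS cells stably expressing EGFP-DFCP1 treated 2.5 hr with vehicle or 100 nM AZD8055, with or without 5 μM inhibitor; imaged live by fluorescence microscopy; DFCP1-positive objects per cell counted in 20–25 cells per condition; mean ± SEM, two-tailed unpaired t test.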

[4] = tested on: U2OS; assay: Inhibition of autophagy in human U2OS cells expressing […] assessed as DFCP1-positive puncta formation by measuring fold change at 100 nM incubated for 2.5 hrs by Fluorescent microscopy based analysis; type: functional
Procedure, shortened: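 U2OS cells stably expressing EGFP-DFCP1 (omegasome marker) were treated 2.5 hr with vehicle or 100 nM AZD8055 (mTOR inhibitor used to induce autophagy), with or without 5 μM inhibitor, and imaged live by fluorescence microscopy. DFCP1-positive objects per cell were counted in 20–25 cells per condition and reported as mean ± SEM, with two-tailed unpaired t test.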

What does the source list for `COc1ccc(-c2ccc3c(N4CCOC[C@@H]4C)nc(N4CCOC[C@@H]4C)nc3n2)cc1CO` [AZD-8055]?
fold change (FC) [1]: 2; inhibition [2]: Active; inhibition [3]: Active; fold change (FC) [4]: 3
